Reference: ChEMBL document CHEMBL3822365, “Probing the Anticancer Action of Oridonin with Fluorescent Analogues: Visualizing Subcellular Localization to Mitochondria” (J Med Chem, 2016)
Calls of active or inactive are those of the source. No cut-off for these calls is given here.

What was measured:
HepG2 [1] = experiment: Drug uptake in human HepG2 cells at 50 to 100 uM after 1 hr by inverted confocal microscopy; format: ADME, cell-based; conditions: hepg2, 1 h
How it was run: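 HepG2 cells incubated with probe for 1 h, then intracellular fluorescence imaged by fluorescence microscopy.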

[2] = Cytotoxicity against human Bel7402 cells assessed as growth inhibition at 1 uM after 72 hrs by MTT assay; format: functional; conditions: Bel-7402, 72 h, read-out: GI
How it was run: (§1)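 Bel-7402 cells exposed to compound for 72 h, then MTT read-out of percent growth inhibition at the single stated concentration. Values are the mean of three independent experiments.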

[3] = Cytotoxicity against human Bel7402 cells assessed as growth inhibition at 100 uM after 72 hrs by MTT assay; format: functional; conditions: Bel-7402, 72 h, read-out: GI; how it was run: as §1
[4] = Cytotoxicity against human Bel7402 cells assessed as growth inhibition at 10 uM after 72 hrs by MTT assay; format: functional; conditions: Bel-7402, 72 h, read-out: GI; how it was run: as §1
A549 [5] = experiment: Dissipation of mitochondrial membrane potential in human A549 cells at 10 uM after 36 hrs by JC-1 staining based confocal microscopy; format: functional, cell-based
How it was run: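 A549 cells were exposed to 10 μM compound for 36 h or left untreated. They were then loaded with 10 μg/mL JC-1 for 30 min at 37 °C and washed 5 min in PBS. The red-to-green fluorescence shift was viewed by confocal microscopy. Done in triplicate.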

HeLa = experiment: Cytotoxicity against human HeLa cells assessed as inhibition of cell proliferation after 72 hrs by MTT assay; format: functional, cell-based
How it was run: (§2)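 Log-phase cells seeded at 5 × 10^4 cells/mL and exposed to compound for 72 h at 37 °C, 5% CO2. MTT (5 mg/mL) added for a further 4 h, formazan dissolved in DMSO, OD read at 490 nm. Negative reference 0.1% DMSO, positive reference paclitaxel. IC50 given as mean ± SD, n = 3.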

HepG2 [6] = experiment: Cytotoxicity against human HepG2 cells assessed as inhibition of cell proliferation after 72 hrs by MTT assay; format: functional, cell-based; conditions: HepG2, 72 h; how it was run: as §2
A549 [7] = experiment: Induction of apoptosis in human A549 cells assessed as cytochrome c release from mitochondria to cytosol at 3 uM after 24 to 48 hrs by MitoTracker probe/DAPI staining based confocal laser scanning microscopy; format: functional, cell-based
How it was run: (§3)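 A549 cells exposed to compound for 24 or 48 h, then stained with MitoTracker Red for 30 min. Cells fixed in 4% formaldehyde, permeabilized with 0.2% Triton X-100 and blocked in 5% BSA for 1 h. Anti-cytochrome c primary antibody applied overnight at 4 °C, then Alexa Fluor 488 goat anti-rabbit for 2 h. DAPI nuclear counterstain, imaged by confocal microscopy.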

A549 [8] = experiment: Cytotoxicity against human A549 cells assessed as inhibition of cell proliferation after 72 hrs by MTT assay; format: functional, cell-based; conditions: A549, 72 h; how it was run: as §2
A549 [9] = experiment: Induction of apoptosis in human A549 cells assessed as cytochrome c release from mitochondria to cytosol at 5 uM after 24 to 48 hrs by MitoTracker probe/DAPI staining based confocal laser scanning microscopy; format: functional, cell-based; how it was run: as §3
A549 [10] = experiment: Dissipation of mitochondrial membrane potential in human A549 cells assessed as ratio of red to green fluorescence at 1 uM after 48 hrs by JC-1 staining based confocal microscopy; format: functional
How it was run: (§4)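 A549 cells were exposed to 1 μM compound for 12 to 48 h. They were then loaded with JC-1 at 10 μg/mL for 30 min at 37 °C and washed in PBS for 5 min. Aggregate (red, ex 525/em 600 nm) and monomer (green, ex 490/em 535 nm) signals were read by microplate reader or confocal microscope. Value is the red:green ratio, 10000 cells per condition, mean ± SD of three independent experiments.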

[11] = Drug uptake in mitochondria of human A549 cells at 1 uM after 12 hrs by MitoTracker staining based confocal laser scanning microscopy; format: ADME; conditions: a549, 12 h
How it was run: (§5)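 A549 cells were treated with 1 μM probe for 1, 3, 12 or 24 h and washed in PBS. They were then stained with MitoTracker Red CMXRos (200 nM, 0.5 h), washed in cold PBS, fixed with paraformaldehyde and imaged by confocal laser scanning microscopy. Mitochondrial overlap was quantified as Pearson's coefficient (Rr).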

[12] = Drug uptake in human A549 cell cytoplasm at 1 uM after 12 hrs by inverted confocal microscopy; format: ADME, cell-based; conditions: a549, 12 h
How it was run: (§6)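 Live A549 or HepG2 cells were given 1 μM probe for 12 h and washed with media. Confocal imaging used ex 405/em 460 nm at 40× on an inverted microscope. Each experiment was repeated three times.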

A549 [13] = experiment: Drug uptake in human A549 cells at 1 uM preincubated with compound 25 for 24 hrs followed by compound addition measured after 1 hr by confocal microscopy; format: ADME, cell-based; conditions: a549, 1 h
A549 [14] = experiment: Drug uptake in human A549 cells at 1 uM preincubated with oridonin for 24 hrs followed by compound addition measured after 1 hr by confocal microscopy; format: ADME, cell-based; conditions: a549, 1 h
A549 [15] = experiment: Drug uptake in human A549 cells at 1 uM preincubated with compound 26 for 24 hrs followed by compound addition measured after 1 hr by confocal microscopy; format: ADME, cell-based; conditions: a549, 1 h
A549 [16] = experiment: Drug uptake in human A549 cells at 1 uM after 5 mins by inverted confocal microscopy; format: ADME, cell-based; conditions: a549, 5 min
[17] = Drug uptake in mitochondria of human A549 cells at 1 uM after 24 hrs by MitoTracker staining based confocal laser scanning microscopy; format: ADME; conditions: a549, 24 h; how it was run: as §5
HepG2 [18] = experiment: Drug uptake in human HepG2 cells at 1 uM after 12 hrs by inverted confocal microscopy; format: ADME, cell-based; conditions: hepg2, 12 h; how it was run: as §6
HepG2 [19] = experiment: Drug uptake in human HepG2 cells at 5 uM after 1 hr by inverted confocal microscopy; format: ADME, cell-based; conditions: hepg2, 1 h
How it was run: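 HepG2 cells were incubated with probe at 5 μM for 1 h and then examined by fluorescence microscopy for intracellular staining.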

A549 [20] = experiment: Dissipation of mitochondrial membrane potential in human A549 cells at 1 uM by JC-1 staining based confocal microscopy; format: functional, cell-based; conditions: TDE = time-dependent effect; how it was run: as §4
[21] = Drug uptake in mitochondria of human A549 cells at 1 uM after 1 hr by MitoTracker staining based confocal laser scanning microscopy; format: ADME; conditions: a549, 1 h; how it was run: as §5
HepG2 [22] = experiment: Drug uptake in human HepG2 cells at 1 uM after 5 mins by inverted confocal microscopy; format: ADME, cell-based; conditions: hepg2, 5 min
A549 [23] = experiment: Dissipation of mitochondrial membrane potential in human A549 cells assessed as ratio of red to green fluorescence at 1 uM after 12 to 48 hrs by JC-1 staining based confocal microscopy; format: functional; how it was run: as §4

In the case of `CCN(CC)c1ccc2cc(C(=O)OCCO)c(=O)oc2c1`, the Drug uptake (HepG2 [1]) is reported as “Not Active”, the inhibition of growth at 1 µM [2] is reported as 0.7% and the inhibition of growth at 100 µM [3] is reported as 9.5%. For the same compound, the inhibition of growth at 10 µM [4] was 3.7%.
With `C=C1C(=O)[C@]23[C@H](OC(=O)CCCC(=O)OCCOCCOC(=O)c4cc5ccc(N(CC)CC)cc5oc4=O)[C@H]1CC[C@H]2[C@@]12CO[C@@]3(O)[C@@H](O)[C@@H]1C(C)(C)CC[C@@H]2O` the inhibition of growth at 1 µM [2] was 1.4%, the inhibition of growth at 100 µM [3] was 94.6% and the inhibition of growth at 10 µM [4] was 70.1%.
In the case of `C=C1C(=O)[C@]23[C@H](O)[C@H]1CC[C@H]2[C@@]12CO[C@]3(O)[C@@H](O)[C@@H]1C(C)(C)CC[C@@H]2O` [ORIDONIN], the inhibition of growth at 1 µM [2] is reported as 37.9%, the Activity (A549 [5]) is reported as “Active” and the IC50 (HeLa) is reported as 17.8 µM. The inhibition of growth at 100 µM [3] was 94.6%, the IC50 (HepG2 [6]) was 15.2 µM and the Activity (A549 [7]) was “Active”. The IC50 (A549 [8]) was 10.4 µM, the Activity (A549 [9]) was “Active” and the inhibition of growth at 10 µM [4] was 94.8%.
`C=C1C(=O)[C@]23[C@H](OC(=O)CCCC(=O)OCCOC(=O)c4cc5ccc(N(CC)CC)cc5oc4=O)[C@H]1CC[C@H]2[C@@]12CO[C@@]3(O)[C@@H](O)[C@@H]1C(C)(C)CC[C@@H]2O` showed an inhibition of growth at 1 µM [2] of 4.9%, an inhibition of growth at 100 µM [3] of 94.6% and an inhibition of growth at 10 µM [4] of 85%.
With `C=C1C(=O)[C@]23[C@H](OC(=O)CCCC(=O)OCCCCOC(=O)c4cc5ccc(N(CC)CC)cc5oc4=O)[C@H]1CC[C@H]2[C@@]12CO[C@@]3(O)[C@@H](O)[C@@H]1C(C)(C)CC[C@@H]2O` the inhibition of growth at 1 µM [2] was 88.6%, the Ratio (A549 [10]) was 0.312 and the Drug uptake [11] was “Active”. The Drug uptake [12] was “Active”, the Drug uptake (A549 [13]) was “Not Active” and the Activity (A549 [14]) was “Not Active”. The Drug uptake (A549 [15]) was “Active”, the IC50 (HeLa) was 2 µM and the Drug uptake (A549 [16]) was “Active”. For the same compound, the Drug uptake [17] was “Not Active”, the Drug uptake (HepG2 [18]) was “Active” and the inhibition of growth at 100 µM [3] was 93.8%. For the same compound, the IC50 (HepG2 [6]) was 2.6 µM, the Drug uptake (HepG2 [19]) was “Active” and the Activity (A549 [20]) was “tde”. For the same compound, the Drug uptake [21] was “Active”, the IC50 (A549 [8]) was 5.1 µM and the Drug uptake (HepG2 [22]) was “Active”. It also gave a Ratio (A549 [23]) of 1.496 and an inhibition of growth at 10 µM [4] of 94%.
With `C=C1C(=O)[C@]23[C@H](OC(=O)Cc4cc(=O)oc5cc(N(C)C)ccc45)[C@H]1CC[C@H]2[C@@]12CO[C@@]3(O)[C@@H](O)[C@@H]1C(C)(C)CC[C@@H]2O` the inhibition of growth at 1 µM [2] was 13.6%, the inhibition of growth at 100 µM [3] was 92.4% and the inhibition of growth at 10 µM [4] was 94.5%.
In the case of `C=C1C(=O)[C@]23[C@H](OC(=O)CCC(=O)OCCOC(=O)c4cc5ccc(N(CC)CC)cc5oc4=O)[C@H]1CC[C@H]2[C@@]12CO[C@@]3(O)[C@@H](O)[C@@H]1C(C)(C)CC[C@@H]2O`, the inhibition of growth at 1 µM [2] is reported as 11.5%, the inhibition of growth at 100 µM [3] is reported as 94.4% and the inhibition of growth at 10 µM [4] is reported as 72.4%.
